Experimental data reported in ChEMBL document CHEMBL3875207, “New derivatives of 7-chloroquinolin-4-amine with antiprotozoal activity” (Bioorg Med Chem, 2017).

Columns and labels:
[1] = system: Trypanosoma brucei rhodesiense; test: Antitrypanosomal activity against Trypanosoma brucei rhodesiense STIB900 bloodstream forms isolated from patient after 70 hrs by microplate alamar blue assay; format: functional; conditions: STIB900, 70 h
Summary of the method: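 MEM with 25 mM HEPES, 1 g/L extra glucose, non-essential amino acids, 0.2 mM 2-mercaptoethanol, 1 mM Na-pyruvate, 15% heat-inactivated horse serum; 4×10^3 bloodstream forms per well. Eleven 3-fold dilutions, 100 to 0.002 µg/mL; 70 h, 37°C, 5% CO2. Resazurin added, further 2-4 h; fluorescence ex 536/em 588 nm. IC50 by linear regression from sigmoidal dose-inhibition curves.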

[2] = Selectivity index, ratio of IC50 for rat L6 cells to IC50 for Trypanosoma brucei rhodesiense STIB900 bloodstream forms; format: toxicity, cell-based; conditions: read-out: Ratio IC50
Summary of the method: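 Ratio of L-6 cytotoxicity IC50 to T. b. rhodesiense STIB900 IC50. L-6: 4000 cells in RPMI 1640 with L-glutamine and 10% FBS, 70 h, then Alamar Blue 2 h. Trypanosomes: 4×10^3 bloodstream forms in supplemented MEM with 15% horse serum, 37°C, 5% CO2, 70 h, then Alamar Blue 2-4 h. Both read by fluorescence (ex 536/em 588 nm) over eleven 3-fold dilutions, 100 to 0.002 µg/mL.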

Plasmodium falciparum [3] = test: Antiplasmodial activity against chloroquine-sensitive Plasmodium falciparum NF54 infected in human RBC assessed as reduction in [3H]hypoxanthine incorporation preincubated for 48 hrs followed by [3H]hypoxanthine addition measured after 24 hrs by liquid scintillation counting method; format: functional
Summary of the method: (§1)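 Erythrocytic P. falciparum in RPMI 1640 without hypoxanthine with HEPES, NaHCO3, neomycin, Albumax (5 g/L) and washed human A+ red cells at 2.5% haematocrit, 0.3% parasitaemia. Compounds from DMSO stocks (10 mg/mL) tested as eleven 3-fold dilutions, 100 to 0.002 µg/mL. Incubation at 37°C under 4% CO2/3% O2/93% N2; 3H-hypoxanthine (0.5 µCi) added at 48 h, 24 h more, scintillation counting; IC50 by linear regression from sigmoidal curves.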

[4] = Selectivity index, ratio of IC50 for rat L6 cells to IC50 for chloroquine-sensitive Plasmodium falciparum NF54 infected in human RBC; format: toxicity, cell-based; conditions: read-out: Ratio IC50
Summary of the method: (§2)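 Ratio of the IC50 in rat L-6 myoblasts to the P. falciparum IC50. L-6: 4000 cells per well, RPMI 1640 with L-glutamine and 10% FBS, 70 h, Alamar Blue 2 h, fluorescence ex 536/em 588 nm. Both use eleven 3-fold dilutions, 100 to 0.002 µg/mL.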

Plasmodium falciparum [5] = test: Antiplasmodial activity against chloroquine/pyrimethamine-resistant Plasmodium falciparum K1 infected in human RBC assessed as reduction in [3H]hypoxanthine incorporation preincubated for 48 hrs followed by [3H]hypoxanthine addition measured after 24 hrs by liquid scintillation counting method; format: functional; summary of the method: as §1
[6] = Selectivity index, ratio of IC50 for rat L6 cells to IC50 for chloroquine/pyrimethamine-resistant Plasmodium falciparum K1 infected in human RBC; format: toxicity, cell-based; conditions: read-out: Ratio IC50; summary of the method: as §2
[7] = Cytotoxicity against rat L6 cells assessed as growth inhibition after 70 hrs by alamar blue assay; format: toxicity
Summary of the method: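 4000 L-6 cells per well in RPMI 1640 with 1% L-glutamine (200 mM) and 10% FBS. Eleven 3-fold dilutions spanning 100 to 0.002 µg/mL; 70 h incubation, controls checked microscopically. Alamar Blue added for 2 h more; fluorescence ex 536/em 588 nm. IC50 by linear regression from sigmoidal dose-inhibition curves.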

[8] = Resistance index, ratio of IC50 for chloroquine/pyrimethamine-resistant Plasmodium falciparum K1 infected in human RBC to IC50 for chloroquine-sensitive Plasmodium falciparum NF54 infected in human RBC; format: functional
Summary of the method: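 Resistance index is the ratio of the IC50 against K1 to the IC50 against NF54. Both IC50s come from the 3H-hypoxanthine incorporation assay run in parallel on the two strains.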

| Compound | IC50 [1] [nM] | selectivity ratio [2] | IC50 (Plasmodium falciparum [3]) [nM] | selectivity ratio [4] | IC50 (Plasmodium falciparum [5]) [nM] | selectivity ratio [6] | IC50 at 70 h [7] [nM] | Ratio IC50 [8] |
| --- | --- | --- | --- | --- | --- | --- | --- | --- |
| CN1CCN(CC(=O)N2CCN(c3ccnc4cc(Cl)ccc34)CC2)CC1 | 2020 | 39.5 | 140 | 570 | 280 | 285 | 79800 | 2 |
| Clc1ccc2c(NCCNCCN3CCCCCC3)ccnc2c1 | 1280 | 59.5 | 11 | 6920 | 66 | 1150 | 76100 | 6 |
| CCCN(CCC)CC(=O)NCCNc1ccnc2cc(Cl)ccc12 | 940 | 23.4 | 14 | 1570 | 30 | 732 | 22000 | 2.14 |
| Clc1ccc2c(NCCN3CCCCCC3)ccnc2c1 | 590 | 22.4 | 3.3 | 4010 | 16 | 827 | 13200 | 4.85 |
| Nc1nc(N)nc(Nc2ccc([As]3SCC(CO)S3)cc2)n1 (centres undefined) [MELARSOPROL] |  | 778 |  |  |  |  | 7780 |  |
| CN1CCN(CC(=O)NCCNc2ccnc3cc(Cl)ccc23)CC1 | 18300 | 2.08 | 36 | 1060 | 2870 | 13.3 | 38000 | 79.7 |
| CCN(CC)CCCC(C)Nc1ccnc2cc(Cl)ccc12 (centres undefined) [CHLOROQUINE] |  |  |  |  |  |  | 90900 |  |
| CCCN(CCC)CCN1CCN(c2ccnc3cc(Cl)ccc23)CC1 | 1070 | 53.1 | 110 | 517 | 88 | 646 | 56800 | 0.8 |
| CCCN(CCC)CC(=O)N1CCN(c2ccnc3cc(Cl)ccc23)CC1 | 1460 | 48.3 | 230 | 306 | 310 | 227 | 70500 | 1.35 |
| O=C(CN1CCCCCC1)NCCNc1ccnc2cc(Cl)ccc12 | 280 | 50.8 | 11 | 1290 | 55 | 258 | 14200 | 5 |
| Clc1ccc2c(NCCCN3CCCCCC3)ccnc2c1 | 780 | 25.6 | 6.3 | 3170 | 38 | 525 | 20000 | 6.03 |
| CN1CCN(CCNc2ccnc3cc(Cl)ccc23)CC1 | 690 | 24.2 | 6.6 | 2540 | 36 | 465 | 16700 | 5.45 |
| Clc1ccc2c(N3CCN(CCN4CCCCCC4)CC3)ccnc2c1 | 1610 | 15.8 | 70 | 362 | 75 | 338 | 25400 | 1.07 |
| COc1cc([C@@H]2c3cc4c(cc3[C@H](O)[C@H]3COC(=O)[C@H]23)OCO4)cc(OC)c1OC [PODOFILOX] |  |  |  |  |  |  | 12 |  |
| O=C(CN1CCCC1)NCCNc1ccnc2cc(Cl)ccc12 | 740 | 62.7 | 18 | 2580 | 75 | 618 | 46400 | 4.17 |
| CN1CCN(CCCNc2ccnc3cc(Cl)ccc23)CC1 | 1140 | 15.9 | 3.1 | 5860 | 31 | 586 | 18200 | 10 |
| O=C(CN1CCCCC1)NCCNc1ccnc2cc(Cl)ccc12 | 1280 | 18.5 | 11 | 2160 | 92 | 258 | 23700 | 8.36 |
| CCCN(CCC)CCNc1ccnc2cc(Cl)ccc12 | 140 | 107 | 3.3 | 4530 | 9.8 | 1520 | 14900 | 2.97 |
